# OXTR potentiator = human OXTR potentiators, primary screen, fluorescence, CHO-OTR cells, Fluo-8 calcium; Oxytocin receptor (Homo sapiens), P30559; Fluo-8 calcium fluorescence, potentiator mode; 0% = oxytocin EC15, 100% = EC100; actives 0.061% (n = 320,000); activation, % at 3 µM;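 active = activation above that plate's cutoff, the mean activation of tested compounds plus 3 SD, cut at about 6.6% in these data, passing the limit was not always enough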
# Target sequence (P30559 whole entry, looked up): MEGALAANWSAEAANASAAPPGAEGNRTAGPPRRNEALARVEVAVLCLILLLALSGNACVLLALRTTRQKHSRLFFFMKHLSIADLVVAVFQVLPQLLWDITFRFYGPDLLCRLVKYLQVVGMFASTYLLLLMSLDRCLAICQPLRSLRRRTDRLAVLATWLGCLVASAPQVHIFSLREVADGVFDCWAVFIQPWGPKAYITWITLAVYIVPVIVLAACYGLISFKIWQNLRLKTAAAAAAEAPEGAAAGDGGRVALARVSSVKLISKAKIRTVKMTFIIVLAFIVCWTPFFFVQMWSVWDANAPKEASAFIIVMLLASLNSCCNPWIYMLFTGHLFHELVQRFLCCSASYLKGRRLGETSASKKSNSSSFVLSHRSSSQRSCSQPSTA
#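 Material: CHO-OTR cells, human receptor; compound dosing: single dose, 3.0 µM nominal final compound concentration; schedule: 6 min compound pre-incubation at room temperature, 100 s kinetic read; measured by: kinetic Fluo-8 calcium fluorescence; read-out basis: % activation vs EC15 and EC100 oxytocin; controls: EC15 oxytocin alone as 0%, 75 nM oxytocin as 100%; replicates: singlicate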
# M4 antag = human M4 muscarinic receptor antagonists, primary screen, CHO cells, Fluo-8 calcium fluorescence | Muscarinic acetylcholine receptor M4 (Homo sapiens), P08173 | CHO-hM4 cells, ACh EC80 | inhibition, % at 3 µM | actives 0.73% (n = 360,000) | AID 624125, 2012;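 active = inhibition above its plate's cutoff, the mean inhibition of sample wells plus 3 SD, cut at about 27% in these data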
# OXTR ag = human OXTR agonists, primary screen, fluorescence, CHO-OTR cells, Fluo-8 calcium | Fluo-8 calcium fluorescence; normalized: DMSO 0%, oxytocin 100% | activation, % at 3 µM | actives 0.32% (n = 320,000);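 active = activation above the mean of all tested compounds plus 3 SD, cutoff set per screening run, cut at about 20% in these data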;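 note: peak over basal fluorescence ratio from a 100 s FLIPR kinetic read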
# M4 PAM = human M4 muscarinic receptor positive allosteric modulators, primary screen, CHO-K1 cells, Fluo-8 calcium fluorescence | Muscarinic acetylcholine receptor M4 (Homo sapiens), P08173 | CHO-K1 hM4/Gqi5, ACh EC20; 0% = ACh EC20, 100% = maximal ACh | activation, % at 3 µM | actives 0.4% (n = 360,000) | AID 624126, 2012;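 active = activation above its plate's cutoff, the mean activation of sample wells plus 3 SD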
# M4 ag = human M4 muscarinic receptor agonists, primary screen, CHO-K1 cells, Fluo-8 calcium fluorescence. CHO-K1 hM4/Gqi5; vehicle 0%, full acetylcholine response 100%. activation, % at 3 µM. actives 0.14% (n = 360,000);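 active = activation above the run mean over all test wells plus 3 SD, cut at about 32% in these data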;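 note: peak over basal fluorescence ratio per well then scaled between controls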
# V1aR counter = agonists of human V1a receptor, primary screen, counter-screen for OXTR agonist project, fluorescence, CHO-V1R cells | Fluo-8 calcium fluorescence, agonist mode; 0% DMSO, 100% 3 nM vasopressin | AID 2797, 2010 | actives 0.25% (n = 320,000) | Vasopressin V1a receptor (Homo sapiens), P37288 | activation, % at 3 µM;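 active = activation above the mean activation of all tested compounds plus 3 SD, per screening run, cut at about 20% in these data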;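 note: signal is peak over basal fluorescence ratio across a 100 second FLIPR read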
# Hits are given with their value; n = inactive; x = no result given. In the library only some 1.5% were active in any assay of this set; here they are far more common.
SMILES,OXTR potentiator,M4 antag,OXTR ag,M4 PAM,M4 ag,V1aR counter
Cc1ccc(NC(=S)NCC2CCCO2)cc1C (stereo unspecified),n,n,n,n,n,n
CC(C)C[C@H]1CN([C@@H](Cc2ccc(O)cc2)CN2CCC[C@H]2CN2C(=O)C(=O)NC[C@@H]2Cc2ccccc2)C(=O)C(=O)N1CC1CCCCCC1,x,n,x,n,n,x
O=C(O)CC(SCC(=O)Nc1ccccc1)C(=O)O (stereo unspecified),n,n,n,22,n,n
CCCN1C(=O)/C(=C/c2ccc(N3CCOCC3)cc2)NC1=S,n,n,25,n,n,31
CC12CCC(C)(O1)C1C(=O)N(c3nccs3)C(=O)C12 (stereo unspecified),x,n,x,n,n,x
Cc1c(C(=O)NCCC2=CCCCC2)oc2ccc(S(=O)(=O)N3CCC4(CC3)OCCO4)cc12,n,34,n,n,n,n
Cc1ccc(S(=O)(=O)N2[C@@H](c3cccc(Cl)c3)C(C(=O)O)=CC[C@H]2c2ccc(C(C)C)cc2)cc1,n,n,n,n,n,n
CC(/C=N/NC(=O)c1ccc(Cn2cc([N+](=O)[O-])cn2)o1)=C\c1ccccc1,n,n,n,n,n,n
COc1cc(C(=O)Nc2scc(-c3ccc(C)cc3)c2C(=O)O)cc(OC)c1OC,n,62,n,n,n,n
CCc1ccc(NC(=O)c2nc(S(=O)(=O)Cc3ccccc3)ncc2Cl)cc1,n,67.8,n,n,n,n
OC(CCN1CCCCC1)(c1ccccc1)C1C[C@@H]2C=C[C@H]1C2 (stereo partly specified),n,99,n,n,n,n
CCCCn1nnnc1C(c1cc2ccccc2o1)N1CCN(c2ncccc2C#N)CC1 (stereo unspecified),x,n,x,n,n,x
O=C(COC(=O)C1(c2ccccc2)CCCC1)N1CCNC1=O,n,n,n,n,n,n
CCC(=O)c1ccccc1OCCCN1CCC(Cc2ccccc2)CC1,n,41.8,n,n,n,n
Cc1cc(N/N=C/c2ccccc2O)nc(-c2ccccc2O)n1,n,n,n,n,n,n
Cc1cccc(CSc2ccc3nnc(-c4cccs4)n3n2)c1,n,n,n,n,n,n
CN(Cc1ccccc1O)CC1CCCN(CCc2ccc(Cl)cc2)C1 (stereo unspecified),n,37.4,n,n,n,n
Cc1noc(C)c1COc1ccc(C(=O)NCCc2ccccn2)cc1,n,n,n,29,n,n
Nc1ccc(S(=O)(=O)N2CCc3ccccc32)cc1,n,n,n,n,n,n
C[C@@H]1CN([C@H](C)CO)C(=O)CCCn2nncc2CO[C@H]1CN(C)S(C)(=O)=O,x,101,x,n,n,x
COc1ccccc1/C(O)=C(\C#N)c1nc2ccccc2[nH]1,n,n,n,n,n,n
Cc1ccc(C(C(=O)NCc2ccccc2)N(Cc2cccs2)C(=O)c2ccc3c(c2)OCCO3)cc1 (stereo unspecified),n,n,n,n,n,n
OC(CCN1CCCCC1)(c1ccccc1)C1CCCCC1 (stereo unspecified),n,x,n,x,x,n
N/C(=N\NC(=O)c1cccc(F)c1)c1cc2ccccc2oc1=O,n,n,n,28,n,n
COc1ccc(S(=O)(=O)N2CCCCC2)cc1NC(=O)CN(Cc1ccco1)Cc1ccco1,n,27,n,n,n,n
SMILES,OXTR potentiator,M4 antag,OXTR ag,M4 PAM,M4 ag,V1aR counter
O=[N+]([O-])c1cccc(OCCCN2CCC(Cc3ccccc3)CC2)c1,n,38.1,n,n,n,n
CC1CCCC(C)N1C(=O)CSc1nnc(CSc2ncccn2)n1C (stereo unspecified),n,n,n,n,n,n
CN1Cc2sc(NC(=S)NC(=O)c3ccccc3)c(C#N)c2CC1(C)C,n,x,32,x,x,34
CCOC(=O)C1CCCN(C(=O)C2c3ccccc3Oc3ccccc32)C1 (stereo unspecified),n,n,43.7,n,n,34.8
O=C(NC1CCCCC1)C(c1ccc(F)cc1)N(C(=O)c1csnn1)C1CC1 (stereo unspecified),n,n,n,19,n,n
CC1CCCN(C/C=C/c2ccccc2[N+](=O)[O-])C1 (stereo unspecified),n,n,n,n,n,n
COc1ccc(C(=O)NC(=S)NNC(=O)[C@H]2C[C@@H]2c2ccccc2)cc1OC,n,n,n,n,n,n
O=S1(=O)CC(O)C(Nc2ccccc2)C1 (stereo unspecified),n,n,n,26,n,n
COc1cc(OC)cc(C(=O)NC(=S)NNC(=O)[C@H]2C[C@@H]2c2ccccc2)c1,n,n,23,n,n,n
COc1ccc(/C=C/c2c(-c3ccc(OC)cc3)oc3ccccc23)cc1,n,n,n,n,n,n
CCN(CC)CCNC(=O)c1ccc(N)cc1,n,29,n,n,n,n
Cc1cc(/C=C2/SC(=S)N(c3cccc(C(F)(F)F)c3)C2=O)c(C)n1-c1cccnc1,n,39,n,n,n,n
CN(C)S(=O)(=O)c1cccc(C(=O)OCC(=O)Nc2sccc2C(N)=O)c1,n,38.4,n,n,n,n
Cc1ccc2c(c1)C(c1ccc(F)cc1)N(C(=O)c1ccccc1Br)CC(=O)N2 (stereo unspecified),n,66,n,n,n,n
CCC(=O)c1ccc(OCC(O)CN2CCN(C(c3ccccc3)c3ccccc3)CC2)cc1 (stereo unspecified),n,44.3,n,n,n,n
CCN(CC)c1ccc(/C=C/C(=O)C2C(=O)C=C(C)OC2=O)cc1 (stereo unspecified),n,n,158,n,49,141
CCN(CC)C(=O)C(Sc1ccccc1)c1ccccc1 (stereo unspecified),n,n,n,n,n,n
COc1cccc(OCCNC(=O)Nc2cc(F)c(F)cc2Cl)c1,n,n,n,n,n,n
CCN(CC)CCSC(=O)C(c1ccccc1)c1ccccc1,x,96.0,x,n,n,x
COc1cc(SC)ccc1C(=O)NCCc1c[nH]c2ccccc12,n,n,n,n,n,n
CCOC(=O)C1CCCN(C(=O)c2ccc(-c3ccc([N+](=O)[O-])cc3)o2)C1 (stereo unspecified),n,n,n,n,n,n
COc1ccccc1NC(=O)Cc1ccsc1,n,n,n,n,n,n

# Source: PubChem
